Results as given in ChEMBL document CHEMBL1153573, “Synthesis of a series of N6-substituted adenosines with activity against trypanosomatid parasites” (Eur J Med Chem, 2009).

System: Trypanosoma brucei rhodesiense
Assay: Antitrypanosomal activity against Trypanosoma brucei rhodesiense STIB 900 after 72 hrs by alamar blue based microplate assay
Assay type: functional, organism-based
Details: STIB 900, 72 h
Outline: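 Bloodstream-form T. b. rhodesiense STIB 900, 10⁴ per well, in minimum essential medium with 2-mercaptoethanol and 15% heat-inactivated horse serum. Serial dilutions spanning […]. Incubated 37 °C, 5% CO₂, 72 h. Resazurin (Alamar Blue) then added and incubation continued. Fluorescence read at ex 536/em 588 nm as percent of control, IC50 calculated. Melarsoprol standard.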

Row | SMILES | IC50
1 | O=C(Cc1cccc2ccccc12)NCCOCCNc1ncnc2c1ncn2[C@@H]1O[C@H](CO)[C@@H](O)[C@H]1O | > 170 µM
2 | CC(=O)Nc1ccc(C(=O)NCCOCCNc2ncnc3c2ncn3[C@@H]2O[C@H](CO)[C@@H](O)[C@H]2O)cc1 | 132 µM
3 | COc1ccc(C(=O)NCCOCCNc2ncnc3c2ncn3[C@@H]2O[C@H](CO)[C@@H](O)[C@H]2O)cc1OC | > 170 µM
4 | O=C(NCCOCCNc1ncnc2c1ncn2[C@@H]1O[C@H](CO)[C@@H](O)[C@H]1O)c1ccc(Oc2ccccc2)cc1 | 10 µM
5 | O=C(CCCc1c[nH]c2ccccc12)NCCOCCNc1ncnc2c1ncn2[C@@H]1O[C@H](CO)[C@@H](O)[C@H]1O | 37.6 µM
6 | O=C(CCCc1ccc([N+](=O)[O-])cc1)NCCOCCNc1ncnc2c1ncn2[C@@H]1O[C@H](CO)[C@@H](O)[C@H]1O | 88.7 µM
7 | O=C(CCCOc1ccccc1)NCCOCCNc1ncnc2c1ncn2[C@@H]1O[C@H](CO)[C@@H](O)[C@H]1O | 3.4 µM
8 | O=C(NCCOCCNc1ncnc2c1ncn2[C@@H]1O[C@H](CO)[C@@H](O)[C@H]1O)c1ccc(F)c(F)c1 | 167 µM
9 | COc1cccc(CC(=O)NCCOCCNc2ncnc3c2ncn3[C@@H]2O[C@H](CO)[C@@H](O)[C@H]2O)c1 | 132 µM
10 | O=C(NCCOCCNc1ncnc2c1ncn2[C@@H]1O[C@H](CO)[C@@H](O)[C@H]1O)C(c1ccccc1)c1ccccc1 | 85.9 µM

Further compounds by falling IC50, results first:

Row | IC50 | SMILES
11 | 125 µM | CC(C)=CC(=O)NCCOCCNc1ncnc2c1ncn2[C@@H]1O[C@H](CO)[C@@H](O)[C@H]1O
12 | 49.7 µM | O=C(Cc1c(Cl)cccc1Cl)NCCOCCNc1ncnc2c1ncn2[C@@H]1O[C@H](CO)[C@@H](O)[C@H]1O
13 | 13.6 µM | O=C(NCCOCCNc1ncnc2c1ncn2[C@@H]1O[C@H](CO)[C@@H](O)[C@H]1O)c1cccc(F)c1
14 | 9.2 µM | COc1ccc(CC(=O)NCCOCCNc2ncnc3c2ncn3[C@@H]2O[C@H](CO)[C@@H](O)[C@H]2O)cc1OC
15 | 4 µM | O=C(CCCc1ccccc1)NCCOCCNc1ncnc2c1ncn2[C@@H]1O[C@H](CO)[C@@H](O)[C@H]1O
